Our source for the IC50 values is ChEMBL document CHEMBL1811805, “Molecular factors governing inhibition of arylimidamides against Leishmania: conservative computational modeling to improve chemotherapies” (Bioorg Med Chem, 2011).

The structures appear in SMILES notation.

One experiment has as its system Leishmania amazonensis. As to the kind of experiment: Antileishmanial activity against beta-lactamase transfected Leishmania amazonensis promastigotes infected in macrophages after 72 hrs by spectrophotometric analysis. The experiment is classed as functional, organism-based. In a few lines: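 Macrophages plated and adhered overnight; infected with β-lactamase-transfected L. amazonensis promastigotes (MOI 5:1) overnight; compounds added for 72 hours at 34 °C; nitrocefin in lysis buffer added for 3 to 5 hours further; absorbance read at 490 nm. IC50 (μM) averaged with standard errors, n ≥ 3.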

A further experiment deals with Leishmania donovani. The experiment in a line: Antileishmanial activity against Leishmania donovani axenic amastigotes after 3 days by tetrazolium dye based spectrophotometric analysis at pH 5.5. In kind it is functional, organism-based. The note with it: 72 h. In a few lines:
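Ld1s axenic amastigote-like L. donovani grown in potassium-based medium, pH 5.5, 37 °C; exposed to compounds for three days; tetrazolium dye added and read spectrophotometrically. IC50 (μM) averaged with standard errors, n ≥ 3.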

With `N/C(=N\c1ccc(-c2ccc(-c3ccc(/N=C(\N)c4ccccn4)cc3OC3CCNCC3)o2)c(OC2CCNCC2)c1)c1ccccn1`, the results for the IC50 in the experiment on Leishmania amazonensis and in the experiment on Leishmania donovani were greater than 10 µM and 59 µM, respectively.
In the case of `N=C(Nc1ccc(-c2ccc(-c3ccc(NC(=N)c4ccccn4)cc3F)o2)c(F)c1)c1ccccn1`, the IC50 (commonly the concentration that gives 50% inhibition) came out at 1.4 µM in the experiment with Leishmania amazonensis and 4.2 µM with Leishmania donovani.
The like results for `N=C(Nc1cnc(-c2ccc(-c3cnc(NC(=N)c4ccccn4)cn3)o2)cn1)c1ccccn1` were, in that order, greater than 10 µM and greater than 100 µM.
In the same order, the values of `CC(C)COc1cc(NC(=N)c2ncccn2)ccc1-c1ccc(-c2ccc(NC(=N)c3ncccn3)cc2OCC(C)C)o1` are 0.49 µM and 2.4 µM.
The like results for `N=C(Nc1ccc(-c2ccc(-c3ccc(NC(=N)c4ccccn4)cc3Br)o2)c(Br)c1)c1ccccn1` were, in that order, 0.62 µM and 1.2 µM.
As to `CC(C)Oc1cc(NC(=N)c2ccc(Br)cn2)ccc1-c1ccc(-c2ccc(NC(=N)c3ccc(Br)cn3)cc2OC(C)C)o1`, the values for the IC50 with Leishmania amazonensis and in the experiment on Leishmania donovani were greater than 10 µM and 28 µM, respectively.
Turning to `CC(C)Oc1cc(NC(=N)c2ccc(Cl)cn2)ccc1-c1ccc(-c2ccc(NC(=N)c3ccc(Cl)cn3)cc2OC(C)C)o1`, the figures for the IC50 in the experiment on Leishmania amazonensis and in the experiment on Leishmania donovani were greater than 10 µM and 5.6 µM, respectively.
In the same order, the values of `Cc1c(-c2ccc(NC(=N)c3ccccn3)cc2)oc(-c2ccc(NC(=N)c3ccccn3)cc2)c1C` are 0.11 µM and 0.37 µM.
In the same order, the values of `CC(C)Oc1cc(NC(=N)c2ccccn2)ccc1-c1ccc(-c2ccc(NC(=N)c3ccccn3)cc2OC(C)C)s1` are 0.045 µM and 0.68 µM.
The like results for `N=C(Nc1ccc(-c2cc(-c3ccccc3)c(-c3ccc(NC(=N)c4ccccn4)cc3)o2)cc1)c1ccccn1` were, in that order, 0.11 µM and 1.7 µM.
`N=C(Nc1ccc(-c2ccc(-c3ccc(NC(=N)c4ccccn4)cc3OC3CCCC3)o2)c(OC2CCCC2)c1)c1ccccn1`: the IC50 was 0.17 µM with Leishmania amazonensis and 1.4 µM with Leishmania donovani.
The like results for `N=C(Nc1ccc(-c2ccc(-c3ccc(NC(=N)c4ccccn4)cc3OCc3ccccc3)o2)c(OCc2ccccc2)c1)c1ccccn1` were, in that order, 0.51 µM and 4.5 µM.
The like results for `CC(C)Oc1cc(NC(=N)c2csc(N)n2)ccc1-c1ccc(-c2ccc(NC(=N)c3csc(N)n3)cc2OC(C)C)o1` were, in that order, 1.7 µM and 21 µM.
In the case of `Cc1cc(NC(=N)c2ccccn2)ccc1-c1ccc(-c2ccc(NC(=N)c3ccccn3)cc2C)o1`, the IC50 with Leishmania amazonensis was 0.29 µM; with Leishmania donovani it was 0.67 µM.
In the case of `N=C(Nc1ccc(-c2ccc(-c3ccc(NC(=N)c4ccccn4)cc3)o2)cc1)c1ccccn1`, the IC50 in the experiment on Leishmania amazonensis was 0.53 µM; in the experiment on Leishmania donovani it was 1.6 µM.
The like results for `CC(C)Oc1cc(NC(=N)c2ncccn2)ccc1-c1ccc(-c2ccc(NC(=N)c3ncccn3)cc2OC(C)C)o1` were, in that order, 0.7 µM and 0.55 µM.
With `N=C(Nc1ccc(-c2ccc(-c3ccc(NC(=N)c4ncccn4)cc3OC3CCCC3)o2)c(OC2CCCC2)c1)c1ncccn1`, the IC50 is 0.21 µM in the experiment with Leishmania amazonensis and 1.5 µM in the experiment on Leishmania donovani.
The like results for `N=C(Nc1ccc(-c2ccc(-c3ccc(NC(=N)c4ccc(Br)cn4)cc3OC3CCCC3)o2)c(OC2CCCC2)c1)c1ccc(Br)cn1` were, in that order, greater than 10 µM and greater than 100 µM.
The like results for `COc1cc(NC(=N)c2ccccn2)ccc1-c1ccc(-c2ccc(NC(=N)c3ccccn3)cc2OC)o1` were, in that order, 0.37 µM and 0.53 µM.
The like results for `CC(=O)Nc1nc(C(=N)Nc2ccc(-c3ccc(-c4ccc(NC(=N)c5csc(NC(C)=O)n5)cc4OC(C)C)o3)c(OC(C)C)c2)cs1` were, in that order, 0.22 µM and greater than 100 µM.
On to `CC(C)CCOc1cc(NC(=N)c2ncccn2)ccc1-c1ccc(-c2ccc(NC(=N)c3ncccn3)cc2OCCC(C)C)o1`, for which the IC50 stood at 0.32 µM in the experiment on Leishmania amazonensis and 7.9 µM with Leishmania donovani.
The like results for `CC(C)(C)CCOc1cc(NC(=N)c2ccccn2)ccc1-c1ccc(-c2ccc(NC(=N)c3ccccn3)cc2OCCC(C)(C)C)o1` were, in that order, greater than 10 µM and 28 µM.
In the same order, the values of `CC(=N)Nc1ccc(-c2ccc(-c3ccc(NC(C)=N)cc3OC3CCCC3)o2)c(OC2CCCC2)c1` are 4.7 µM and 41 µM.
The like results for `N=C(Nc1ccc(-c2ccc(-c3ccc(NC(=N)c4cnccn4)cc3)o2)cc1)c1cnccn1` were, in that order, greater than 10 µM and greater than 100 µM.
With `CC(C)COc1cc(NC(=N)c2ccccn2)ccc1-c1ccc(-c2ccc(NC(=N)c3ccccn3)cc2OCC(C)C)o1`, the IC50 worked out at 0.095 µM in the experiment on Leishmania amazonensis and 1.1 µM in the experiment on Leishmania donovani.
The like results for `N=C(Nc1ccc(-c2ccc(-c3ccc(NC(=N)c4ccccn4)nc3)o2)cn1)c1ccccn1` were, in that order, greater than 10 µM and greater than 50 µM.
The like results for `N=C(Nc1ccc(-c2ccc(-c3ccc(NC(=N)c4c[nH]cn4)cc3OC3CCCC3)o2)c(OC2CCCC2)c1)c1c[nH]cn1` were, in that order, greater than 10 µM and 14 µM.
In the case of `Cc1cccc(C(=N)Nc2ccc(-c3ccc(-c4ccc(NC(=N)c5cccc(C)n5)cc4C)o3)c(C)c2)n1`, the IC50 with Leishmania amazonensis was 3.1 µM; in the experiment with Leishmania donovani, greater than 50 µM.
The like results for `N=C(Nc1ncc(-c2ccc(-c3cnc(NC(=N)c4ccccn4)nc3)o2)cn1)c1ccccn1` were, in that order, greater than 10 µM and greater than 100 µM.
In the same order, the values of `CC(C)Oc1cc(NC(=N)c2cn(C)cn2)ccc1-c1ccc(-c2ccc(NC(=N)c3cn(C)cn3)cc2OC(C)C)o1` are 5 µM and 31 µM.
The like results for `CC(C)Oc1cc(NC(=N)c2ccc[nH]2)ccc1-c1ccc(-c2ccc(NC(=N)c3ccc[nH]3)cc2OC(C)C)o1` were, in that order, 0.9 µM and 16 µM.
Turning to `CC(C)Oc1cc(NC(=N)c2ccc(F)cn2)ccc1-c1ccc(-c2ccc(NC(=N)c3ccc(F)cn3)cc2OC(C)C)o1`, the IC50 with Leishmania amazonensis was determined as 0.59 µM; with Leishmania donovani it was 2.5 µM.
The like results for `COC(=O)[C@H](N)CCOc1cc(NC(=N)c2ccccn2)ccc1-c1ccc(-c2ccc(NC(=N)c3ccccn3)cc2OCC[C@H](N)C(=O)OC)s1` were, in that order, 5.5 µM and greater than 100 µM.
As to `CC(C)COc1cc(NC(=N)c2ccc(Br)cn2)ccc1-c1ccc(-c2ccc(NC(=N)c3ccc(Br)cn3)cc2OCC(C)C)o1`, the IC50 in the experiment with Leishmania amazonensis is greater than 10 µM; in the experiment on Leishmania donovani it was greater than 50 µM.
As for `N=C(Nc1ccc(-c2ccc(-c3ccc(NC(=N)c4ccccn4)cc3O)o2)c(O)c1)c1ccccn1`, the figures for the 50% inhibitory concentration (IC50) in the experiment with Leishmania amazonensis and with Leishmania donovani were 0.96 µM and 1.5 µM, respectively.
In the same order, the values of `CNc1nc(C(=N)Nc2ccc(-c3ccc(-c4ccc(NC(=N)c5csc(NC)n5)cc4OC(C)C)o3)c(OC(C)C)c2)cs1` are 0.3 µM and 1.3 µM.
In the same order, the values of `CC(C)Oc1cc(NC(=N)c2cnccn2)ccc1-c1ccc(-c2ccc(NC(=N)c3cnccn3)cc2OC(C)C)o1` are 3.7 µM and 20 µM.
In the case of `CC(C)Oc1cc(NC(=N)c2ccc(N3CCCC3)cn2)ccc1-c1ccc(-c2ccc(NC(=N)c3ccc(N4CCCC4)cn3)cc2OC(C)C)o1`, the IC50 with Leishmania amazonensis came out at 0.27 µM; in the experiment on Leishmania donovani it was 1.9 µM.
In the case of `CC(C)N1CCC(Oc2cc(NC(=N)c3ccccn3)ccc2-c2ccc(-c3ccc(NC(=N)c4ccccn4)cc3OC3CCN(C(C)C)CC3)o2)CC1`, the IC50 worked out at 2.1 µM in the experiment on Leishmania amazonensis and 28 µM in the experiment on Leishmania donovani.
`COc1cccc(C(=N)Nc2ccc(-c3ccc(-c4ccc(NC(=N)c5cccc(OC)n5)cc4OC(C)C)o3)c(OC(C)C)c2)n1`: the IC50 stood at 2.7 µM in the experiment on Leishmania amazonensis and 4.5 µM in the experiment on Leishmania donovani.
In the case of `CC(C)Oc1cc(NC(=N)c2ccn(C)n2)ccc1-c1ccc(-c2ccc(NC(=N)c3ccn(C)n3)cc2OC(C)C)o1`, the IC50 was 0.74 µM in the experiment with Leishmania amazonensis and 5.8 µM in the experiment on Leishmania donovani.
As to `CC(=O)N(C)c1nc(C(=N)Nc2ccc(-c3ccc(-c4ccc(NC(=N)c5csc(N(C)C(C)=O)n5)cc4OC(C)C)o3)c(OC(C)C)c2)cs1`, the IC50 with Leishmania amazonensis was 0.81 µM; in the experiment on Leishmania donovani it was 3.6 µM.
For `CC(C)CCOc1cc(NC(=N)c2ccccn2)ccc1-c1ccc(-c2ccc(NC(=N)c3ccccn3)cc2OCCC(C)C)o1`, the IC50 is greater than 10 µM in the experiment with Leishmania amazonensis and 5.1 µM with Leishmania donovani.
The like results for `COc1ccc(C(=N)Nc2ccc(-c3ccc(-c4ccc(NC(=N)c5ccc(OC)cn5)cc4OC(C)C)o3)c(OC(C)C)c2)nc1` were, in that order, 0.13 µM and 1 µM.
In the same order, the values of `Cc1nc(C(=N)Nc2ccc(-c3ccc(-c4ccc(NC(=N)c5csc(C)n5)cc4OC(C)C)o3)c(OC(C)C)c2)cs1` are 0.17 µM and 1.4 µM.
The like results for `N=C(Nc1ccc(-c2ccc(-c3ccc(NC(=N)c4ccccn4)cc3Cl)o2)c(Cl)c1)c1ccccn1` were, in that order, 0.56 µM and 2 µM.
For `CC(C)Oc1cc(NC(=N)c2cccnn2)ccc1-c1ccc(-c2ccc(NC(=N)c3cccnn3)cc2OC(C)C)o1`, the IC50 with Leishmania amazonensis and in the experiment on Leishmania donovani was 1.1 µM throughout.
As for `CC(C)COc1cc(NC(=N)c2c[nH]cn2)ccc1-c1ccc(-c2ccc(NC(=N)c3c[nH]cn3)cc2OCC(C)C)o1`, the IC50 in the experiment with Leishmania amazonensis was greater than 10 µM; in the experiment with Leishmania donovani, 23 µM.
As to `N=C(Nc1ccc(-c2ccc(-c3ccc(NC(=N)c4ccccn4)cc3OCC(F)(F)F)o2)c(OCC(F)(F)F)c1)c1ccccn1`, the figures for the IC50 in the experiment on Leishmania amazonensis and with Leishmania donovani were 0.25 µM and 1.1 µM, respectively.
As for `CC(C)Oc1cc(NC(=N)c2ccc(N)cn2)ccc1-c1ccc(-c2ccc(NC(=N)c3ccc(N)cn3)cc2OC(C)C)o1`, the IC50 is 0.64 µM with Leishmania amazonensis and 0.82 µM in the experiment on Leishmania donovani.
For the compound `Cc1ccc(C(=N)Nc2ccc(-c3ccc(-c4ccc(NC(=N)c5ccc(C)cn5)cc4C)o3)c(C)c2)nc1`, the IC50 in the experiment with Leishmania amazonensis was determined as 0.16 µM; with Leishmania donovani it was 0.84 µM.
As to `CC(C)Oc1cc(NC(=N)c2ncc[nH]2)ccc1-c1ccc(-c2ccc(NC(=N)c3ncc[nH]3)cc2OC(C)C)o1`, the IC50 in the experiment with Leishmania amazonensis stood at 0.37 µM; with Leishmania donovani it was 1 µM.
